Calls of active or inactive are those of the source. The rule behind the calls is not given here.
Experiments:
[1] = system: Human alphaherpesvirus 1; assay: In vitro antiviral activity (virus ratings (VR)) determined by comparing CPE development in drug-treated cells (T) and HSV-1 virus control cells; assay type: functional
[2] = system: L1210; assay: In vitro antitumor activity in the culture media (that produced 50% inhibition of the L1210 leukemia cell growth as compared to the untreated cells); b=Inactive at 10E-4 M; assay type: functional, cell-based; details: Mus musculus
Summary of the method: (§1)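 L1210 leukemia and P388 lymphoid neoplasm cells kept in RPMI-1640 with 10% heat-inactivated fetal calf serum. Seeded at 5 × 10⁴ cells/mL, then grown 48 h at 37 °C with compound at 4-5 log doses. Growth counted by Coulter counter and expressed as % of control tubes. ID50 is the dose giving 50% growth inhibition.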

[3] = system: P388; assay: In vitro antitumor activity in the culture media (that produced 50% inhibition of the P388 leukemia cell growth as compared to the untreated cells); b=Inactive at 10E-4 M; assay type: functional, cell-based; details: Mus musculus; summary of the method: as §1
[4] = system: Human respirovirus 3; assay: In vitro antiviral activity (virus ratings (VR)) determined by comparing CPE development in drug-treated cells (T) and Parainfluenza type 3 virus control cells; assay type: functional
[5] = system: Vesicular stomatitis virus; assay: In vitro antiviral activity (virus ratings (VR)) determined by comparing CPE development in drug-treated cells (T) and Vesicular stomatitis virus control cells; assay type: functional
[6] = system: Vaccinia virus; assay: In vitro antiviral activity (virus ratings (VR)) determined by comparing CPE development in drug-treated cells (T) and Vaccinia virus control cells; assay type: functional, Orthopoxvirus vaccinia
[7] = Toxic level was evaluated; None; assay type: ADME
[8] = system: L1210; assay: In vitro antitumor activity in the culture media (that produced 50% inhibition of the L1210 leukemia cell growth as compared to the untreated cells); assay type: functional; details: Mus musculus, read-out: ID50 (the source's name)
Summary of the method: (§2)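 L1210 or P388 cells kept in RPMI-1640 with 10% heat-inactivated fetal calf serum and seeded in tubes at 5 × 10⁴ cells/mL. Grown with compound at 4-5 log doses for 48 h at 37 °C. Cells counted electronically, growth expressed as % of untreated control tubes, and the dose giving 50% growth inhibition (ID₅₀) determined.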

[9] = system: P388; assay: In vitro antitumor activity in the culture media (that produced 50% inhibition of the P388 leukemia cell growth as compared to the untreated cells); assay type: functional; details: Mus musculus, read-out: ID50 (the source's name); summary of the method: as §2
[10] = system: Human respirovirus 3; assay: In vitro antiviral activity (virus ratings (VR)) determined by comparing CPE development in drug-treated cells (T) and Parainfluenza type 3 virus control cells.; assay type: functional
[11] = system: P388; assay: In vitro antitumor activity in the culture media (that produced 50% inhibition of the P388 leukemia cell growth as compared to the untreated cells); Inhibition at 10E-4; assay type: functional, Mus musculus
[12] = system: L1210; assay: In vitro antitumor activity in the culture media (that produced 50% inhibition of the L1210 leukemia cell growth as compared to the untreated cells); Inhibition at 10E-5; assay type: functional, Mus musculus
[13] = system: P388; assay: In vitro antitumor activity in the culture media (that produced 50% inhibition of the P388 leukemia cell growth as compared to the untreated cells); b=Inactive at 10E-4; assay type: functional, cell-based; details: Mus musculus; summary of the method: as §1
[14] = system: Vesicular stomatitis virus; assay: In vitro antiviral activity (virus ratings (VR)) determined by comparing CPE development in drug-treated cells (T) and VSV virus control cells; assay type: functional
[15] = system: P388; assay: In vitro antitumor activity in the culture media (that produced 50% inhibition of the P388 leukemia cell growth as compared to the untreated cells); Inhibition at 10E-5; assay type: functional, Mus musculus

In the case of `Nc1cc2ncn([C@H]3C[C@H](O)[C@@H](CO)O3)c2c(O)n1`, the Virus rating [1] is reported as 0.8, the ID50 [2] is reported as “Inactive at 10^-4M” and the ID50 [3] is reported as “Inactive at 10^-4M”. The Virus rating [4] was 0.92, the Virus rating [5] was 1.06 and the Virus rating [6] was 1.42. The Toxic level [7] was “Not Active”.

Molecule `Nc1cc2c(ncn2[C@H]2C[C@H](O)[C@@H](CO)O2)c(O)n1` has a Virus rating [1] of 1.28, an IC50 [8] of 20 µM and an IC50 [9] of 42 µM. It also gave a Virus rating [10] of 1.45, a Virus rating [5] of 1.03 and a Virus rating [6] of 1.72. The Toxic level [7] was “Not Active”.

For `Nc1cc2[nH]cnc2c(=O)[nH]1` [DEZAGUANINE], the Virus rating [1] was 1.4, the IC50 [8] was 62 µM and the Inhibition [11] was 39%. It also gave a Virus rating [4] of 0.98, a Virus rating [5] of 1.55 and a Virus rating [6] of 1.55.

Molecule `NNc1cc2ncnc-2c(O)n1N` has a Virus rating [1] of 0.05, an IC50 [8] of 35 µM and an IC50 [9] of 62 µM. For the same molecule, the Virus rating [10] was 0.03, the Virus rating [5] was 0 and the Virus rating [6] was 0.15.

For `Nc1cc2c(ncn2[C@@H]2C[C@H](O)[C@@H](CO)O2)c(O)n1`, the Virus rating [1] was 1, the Inhibition [12] was 45% and the ID50 [13] was “Inactive at 10^-4M”. The Virus rating [10] was 0.7, the Virus rating [5] was 0.8 and the Virus rating [6] was 1.65. For the same molecule, the Toxic level [7] was “Not Active”.

With `Nc1cc2c(ncn2C2O[C@H](CO)[C@@H](O)[C@H]2O)c(=O)n1N` (some centres not stated) the Virus rating [1] was 0.25, the ID50 [2] was “Inactive at 10^-4M” and the ID50 [3] was “Inactive at 10^-4M”. The Virus rating [10] was 0.3, the Virus rating [14] was 0.45 and the Virus rating [6] was 1.25.

For `NC(=O)c1ncn([C@@H]2O[C@H](CO)[C@@H](O)[C@H]2O)n1` [RIBAVIRIN], the Virus rating [1] was 0.6, the Virus rating [10] was 1.3 and the Virus rating [5] was 0.8. For the same molecule, the Virus rating [6] was 1.2 and the Toxic level [7] was “Not Active”.

Work on `Nc1cc2c(ncn2[C@@H]2O[C@H](CO)[C@@H](O)[C@H]2O)c(=O)[nH]1` yielded a Virus rating [1] of 1.4, an IC50 [8] of 18 µM and an IC50 [9] of 16 µM. For the same molecule, the Virus rating [10] was 1.18, the Virus rating [5] was 1.5 and the Virus rating [6] was 1.5.

With `Nc1cc2c(ncn2[C@@H]2O[C@@H]3COP(=O)(O)O[C@H]3[C@H]2O)c(O)n1` the Virus rating [1] was 1.02, the IC50 [8] was 4.1 µM and the IC50 [9] was 45 µM. The Virus rating [10] was 0.62, the Virus rating [5] was 1 and the Virus rating [6] was 1.15.

Work on `Nc1cc2ncn([C@@H]3C[C@H](O)[C@@H](CO)O3)c2c(O)n1` yielded a Virus rating [1] of 0.3, an IC50 [8] of 80 µM and an Inhibition [15] of 31%. The Virus rating [10] was 0.22, the Virus rating [5] was 0.35 and the Virus rating [6] was 1.18.

Reference: ChEMBL document CHEMBL1122625, “Synthesis and antiviral/antitumor activities of certain 3-deazaguanine nucleosides and nucleotides” (J Med Chem, 1984)
